Test results taken from ChEMBL document CHEMBL3808372, “Identification of quinones as novel PIM1 kinase inhibitors” (Bioorg Med Chem Lett, 2016).

Experiments:
[1] = target: Receptor tyrosine-protein kinase erbB-4 (Homo sapiens) (UniProt Q15303); test: Inhibition of human ERBB4 (690 to 994 amino acid residues) assessed as enzyme activity at 10 uM by KINOMEScan assay expressed in bacterial system assessed as enzyme activity at 10 uM by KINOMEScan assay; parameters: scale not given: the % may be the effect or the level left
Outline: (§1)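 Competition binding screen on a 100-kinase KINOMEscan panel, compound tested at a single 10 μM concentration. Primary binding read-out expressed as % Ctrl = (test compound signal − positive control signal)/(negative control signal − positive control signal) × 100, with lower values meaning stronger binding.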

[2] = target: Mitogen-activated protein kinase 14 (Homo sapiens) (UniProt Q16539); test: Inhibition of full length human p38-alpha expressed in bacterial system assessed as enzyme activity at 10 uM by KINOMEScan assay; parameters: scale not given: the % may be the effect or the level left
Outline: (§2)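 Commercial KINOMEscan binding panel of 100 kinases, test compound at 10 μM. Results are primary-screen binding interactions expressed as % Ctrl = (test compound signal − positive control signal)/(negative control signal − positive control signal) × 100. Lower % Ctrl means stronger binding.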

[3] = target: ALK tyrosine kinase receptor (Homo sapiens) (UniProt Q9UM73); test: Inhibition of human ALK (1088 to 1409 amino acid residues) assessed as enzyme activity at 10 uM by KINOMEScan assay; parameters: scale not given: the % may be the effect or the level left; outline: as §2
[4] = system: Tyrosine-protein kinase ABL1 (Homo sapiens), P00519 [T315I]; test: Inhibition of human ABL1 kinase T315I mutant phosphorylation (229 to 512 amino acid residues) assessed as enzyme activity at 10 uM by KINOMEScan assay; parameters: scale not given: the % may be the effect or the level left; outline: as §1
[5] = target: Inhibitor of nuclear factor kappa-B kinase subunit beta (Homo sapiens) (UniProt O14920); test: Inhibition of full length human IKK-beta assessed as enzyme activity at 10 uM by KINOMEScan assay; parameters: scale not given: the % may be the effect or the level left; outline: as §1
[6] = target: Rho-associated protein kinase 2 (Homo sapiens) (UniProt O75116); test: Inhibition of human ROCK2 (1 to 431 amino acid residues) assessed as enzyme activity at 10 uM by KINOMEScan assay; parameters: scale not given: the % may be the effect or the level left
Outline: (§3)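 Single-concentration competition binding screen (KINOMEscan) across a 100-kinase panel at 10 μM. Primary binding read-out is reported as % of control: (test signal − positive-control signal)/(negative-control signal − positive-control signal) × 100. Lower values indicate stronger binding.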

[7] = target: Serine/threonine-protein kinase PAK 1 (Homo sapiens) (UniProt Q13153); test: Inhibition of human PAK1 (149 to 545 amino acid residues) expressed in bacterial system assessed as enzyme activity at 10 uM by KINOMEScan assay; parameters: scale not given: the % may be the effect or the level left; outline: as §1
[8] = target: Aurora kinase A (Homo sapiens) (UniProt O14965); test: Inhibition of human AURKA (122 to 401 amino acid residues) assessed as enzyme activity at 10 uM by KINOMEScan assay; parameters: scale not given: the % may be the effect or the level left; outline: as §1
[9] = target: Serine/threonine-protein kinase pim-1 (Homo sapiens, UniProt P11309); test: Share of MOE computational kinase hits for Pim family
[10] = target: Casein kinase II (Homo sapiens) (UniProt P67870+P68400+P19784); test: Share of MOE computational kinase hits for CK2
[11] = target: Serine/threonine-protein kinase PAK 4 (Homo sapiens) (UniProt O96013); test: Inhibition of human PAK4 (144 to 438 amino acid residues) expressed in bacterial system assessed as enzyme activity at 10 uM by KINOMEScan assay; parameters: scale not given: the % may be the effect or the level left; outline: as §3
[12] = target: Serine/threonine-protein kinase pim-2 (Homo sapiens) (UniProt Q9P1W9); test: Inhibition of PIM2 (unknown origin)
[13] = target: NUAK family SNF1-like kinase 2 (Homo sapiens) (UniProt Q9H093); test: Inhibition of human SNARK (22 to 333 amino acid residues) assessed as enzyme activity at 10 uM by KINOMEScan assay; parameters: scale not given: the % may be the effect or the level left; outline: as §3
[14] = target: Angiopoietin-1 receptor (Homo sapiens) (UniProt Q02763); test: Inhibition of human TIE2 (804 to 1112 amino acid residues) expressed in bacterial system assessed as enzyme activity at 10 uM by KINOMEScan assay; parameters: scale not given: the % may be the effect or the level left; outline: as §3
[15] = target: Mast/stem cell growth factor receptor Kit (Homo sapiens) (UniProt P10721); test: Inhibition of human KIT (571 to 952 amino acid residues) expressed in bacterial system assessed as enzyme activity at 10 uM by KINOMEScan assay; parameters: scale not given: the % may be the effect or the level left; outline: as §2
[16] = target: Tyrosine-protein kinase receptor UFO (Homo sapiens) (UniProt P30530); test: Inhibition of human AXL (497 to 821 amino acid residues) assessed as enzyme activity at 10 uM by KINOMEScan assay expressed in bacterial system assessed as enzyme activity at 10 uM by KINOMEScan assay; parameters: scale not given: the % may be the effect or the level left
Outline: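 Commercial KINOMEscan binding screen across a 100-kinase panel, test compound at 10 μM. Primary-screen binding interactions reported as % Ctrl = (test compound signal − positive control signal)/(negative control signal − positive control signal) × 100. Lower values indicate stronger hits.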

[17] = target: Ribosomal protein S6 kinase alpha-2 (Homo sapiens) (UniProt Q15349); test: Inhibition of human RSK2 Kin.Dom.1-N-terminal (1 to 394 amino acid residues) assessed as enzyme activity at 10 uM by KINOMEScan assay; parameters: scale not given: the % may be the effect or the level left; outline: as §3
[18] = system: Tyrosine-protein kinase ABL1 (Homo sapiens), P00519 [E255K]; test: Inhibition of human ABL1 kinase E255K mutant phosphorylation (229 to 512 amino acid residues) assessed as enzyme activity at 10 uM by KINOMEScan assay; parameters: scale not given: the % may be the effect or the level left; outline: as §1
[19] = target: Receptor tyrosine-protein kinase erbB-2 (Homo sapiens) (UniProt P04626); test: Inhibition of human ERBB2 (646 to 1225 amino acid residues) assessed as enzyme activity at 10 uM by KINOMEScan assay; parameters: scale not given: the % may be the effect or the level left; outline: as §1
[20] = target: Cyclin-dependent kinase 9 (Homo sapiens) (UniProt P50750); test: Inhibition of full length human CDK9 expressed in bacterial system assessed as enzyme activity at 10 uM by KINOMEScan assay; parameters: scale not given: the % may be the effect or the level left; outline: as §2
[21] = target: Vascular endothelial growth factor receptor 2 (Homo sapiens) (UniProt P35968); test: Inhibition of human VEGFR2 (787 to 1253 amino acid residues) assessed as enzyme activity at 10 uM by KINOMEScan assay; parameters: scale not given: the % may be the effect or the level left; outline: as §2
[22] = target: Ephrin type-A receptor 2 (Homo sapiens) (UniProt P29317); test: Inhibition of human EPHA2 (593 to 891 amino acid residues) assessed as enzyme activity at 10 uM by KINOMEScan assay expressed in bacterial system assessed as enzyme activity at 10 uM by KINOMEScan assay; parameters: scale not given: the % may be the effect or the level left; outline: as §2
[23] = target: Non-receptor tyrosine-protein kinase TYK2 (Homo sapiens) (UniProt P29597); test: Inhibition of human TYK2 JH1 catalytic domain (877 to 1187 amino acid residues) assessed as enzyme activity at 10 uM by KINOMEScan assay; parameters: scale not given: the % may be the effect or the level left; outline: as §3
[24] = target: Serine/threonine-protein kinase B-raf (Homo sapiens) (UniProt P15056); test: Inhibition of human BRAF (429 to 741 amino acid residues) assessed as enzyme activity at 10 uM by KINOMEScan assay; parameters: scale not given: the % may be the effect or the level left; outline: as §1
[25] = target: Phosphatidylinositol 4-phosphate 3-kinase C2 domain-containing subunit beta (Homo sapiens) (UniProt O00750); test: Inhibition of human PIK3C2B (1 to 1634 amino acid residues) assessed as enzyme activity at 10 uM by KINOMEScan assay; parameters: scale not given: the % may be the effect or the level left; outline: as §2

Sequence of Angiopoietin-1 receptor (Homo sapiens) (Q02763 whole entry, the tested form may be a part): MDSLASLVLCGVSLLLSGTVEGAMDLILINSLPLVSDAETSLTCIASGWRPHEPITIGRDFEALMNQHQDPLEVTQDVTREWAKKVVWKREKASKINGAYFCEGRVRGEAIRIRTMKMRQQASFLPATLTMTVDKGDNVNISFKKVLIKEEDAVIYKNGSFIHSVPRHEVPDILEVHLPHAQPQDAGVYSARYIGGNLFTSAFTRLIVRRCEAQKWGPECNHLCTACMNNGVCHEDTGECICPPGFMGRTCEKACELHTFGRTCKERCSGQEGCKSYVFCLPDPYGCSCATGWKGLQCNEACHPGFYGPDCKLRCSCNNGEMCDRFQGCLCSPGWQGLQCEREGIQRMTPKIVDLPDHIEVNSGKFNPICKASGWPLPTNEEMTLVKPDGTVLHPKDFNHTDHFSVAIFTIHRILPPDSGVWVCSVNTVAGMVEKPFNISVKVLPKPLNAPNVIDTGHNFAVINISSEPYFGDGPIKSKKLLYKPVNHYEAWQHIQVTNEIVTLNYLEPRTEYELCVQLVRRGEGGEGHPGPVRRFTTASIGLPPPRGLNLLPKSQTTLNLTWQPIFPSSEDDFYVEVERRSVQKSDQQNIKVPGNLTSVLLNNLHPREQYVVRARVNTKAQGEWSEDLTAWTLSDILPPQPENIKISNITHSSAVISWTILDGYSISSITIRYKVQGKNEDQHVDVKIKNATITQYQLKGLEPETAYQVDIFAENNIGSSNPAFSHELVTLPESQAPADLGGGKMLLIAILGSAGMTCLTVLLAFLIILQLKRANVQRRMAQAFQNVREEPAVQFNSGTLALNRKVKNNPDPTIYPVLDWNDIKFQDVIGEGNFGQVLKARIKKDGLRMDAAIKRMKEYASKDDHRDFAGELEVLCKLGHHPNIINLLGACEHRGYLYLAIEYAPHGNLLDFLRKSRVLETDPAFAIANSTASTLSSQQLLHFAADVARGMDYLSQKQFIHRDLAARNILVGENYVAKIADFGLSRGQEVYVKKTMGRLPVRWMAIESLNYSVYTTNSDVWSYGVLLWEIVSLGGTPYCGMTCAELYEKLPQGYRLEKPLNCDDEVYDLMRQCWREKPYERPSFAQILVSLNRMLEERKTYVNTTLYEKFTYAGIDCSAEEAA
Sequence of Aurora kinase A (Homo sapiens) (O14965 whole entry, the tested form may be a part): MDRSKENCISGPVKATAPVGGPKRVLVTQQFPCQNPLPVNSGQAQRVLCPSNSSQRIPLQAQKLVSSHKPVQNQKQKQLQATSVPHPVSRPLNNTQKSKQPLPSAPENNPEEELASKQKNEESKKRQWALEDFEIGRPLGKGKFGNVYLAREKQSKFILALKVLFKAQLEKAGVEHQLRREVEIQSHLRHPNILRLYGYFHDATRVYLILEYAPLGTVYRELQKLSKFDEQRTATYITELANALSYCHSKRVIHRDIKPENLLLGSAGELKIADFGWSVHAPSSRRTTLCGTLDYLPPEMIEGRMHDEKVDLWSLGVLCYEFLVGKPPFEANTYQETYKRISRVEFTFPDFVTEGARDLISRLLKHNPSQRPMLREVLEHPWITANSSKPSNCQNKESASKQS
Sequence of Inhibitor of nuclear factor kappa-B kinase subunit beta (Homo sapiens) (O14920 whole entry, the tested form may be a part): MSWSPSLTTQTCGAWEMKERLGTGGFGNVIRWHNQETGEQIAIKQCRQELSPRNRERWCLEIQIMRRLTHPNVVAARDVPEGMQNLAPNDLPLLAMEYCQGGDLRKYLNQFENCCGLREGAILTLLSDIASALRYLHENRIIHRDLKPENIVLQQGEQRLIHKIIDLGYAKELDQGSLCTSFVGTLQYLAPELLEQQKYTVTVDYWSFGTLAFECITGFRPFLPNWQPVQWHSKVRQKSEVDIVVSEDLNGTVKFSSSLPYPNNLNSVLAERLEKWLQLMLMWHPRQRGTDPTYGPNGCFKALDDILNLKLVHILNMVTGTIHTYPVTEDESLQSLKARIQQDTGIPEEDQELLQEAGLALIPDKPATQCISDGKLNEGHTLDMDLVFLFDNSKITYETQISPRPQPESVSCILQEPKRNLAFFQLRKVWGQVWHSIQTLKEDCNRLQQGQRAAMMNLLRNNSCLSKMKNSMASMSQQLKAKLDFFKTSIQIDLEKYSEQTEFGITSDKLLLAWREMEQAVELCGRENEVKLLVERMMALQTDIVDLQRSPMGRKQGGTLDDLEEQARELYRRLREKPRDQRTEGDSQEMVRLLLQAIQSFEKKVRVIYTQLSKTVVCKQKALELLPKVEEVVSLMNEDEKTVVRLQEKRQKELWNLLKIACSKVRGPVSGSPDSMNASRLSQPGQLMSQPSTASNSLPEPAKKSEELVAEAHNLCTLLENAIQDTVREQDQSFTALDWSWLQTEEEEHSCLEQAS
Sequence of Serine/threonine-protein kinase pim-1 (P11309 whole entry, looked up): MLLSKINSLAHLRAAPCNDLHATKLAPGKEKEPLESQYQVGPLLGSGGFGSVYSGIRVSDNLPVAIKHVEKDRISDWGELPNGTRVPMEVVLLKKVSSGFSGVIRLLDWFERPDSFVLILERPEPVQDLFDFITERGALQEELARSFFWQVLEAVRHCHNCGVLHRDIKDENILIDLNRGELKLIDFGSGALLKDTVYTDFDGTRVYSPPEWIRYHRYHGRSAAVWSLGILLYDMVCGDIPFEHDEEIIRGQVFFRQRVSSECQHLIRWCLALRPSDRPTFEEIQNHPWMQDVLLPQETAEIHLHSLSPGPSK
Sequence of Serine/threonine-protein kinase pim-2 (Homo sapiens) (Q9P1W9 whole entry, looked up, the tested form may be a part): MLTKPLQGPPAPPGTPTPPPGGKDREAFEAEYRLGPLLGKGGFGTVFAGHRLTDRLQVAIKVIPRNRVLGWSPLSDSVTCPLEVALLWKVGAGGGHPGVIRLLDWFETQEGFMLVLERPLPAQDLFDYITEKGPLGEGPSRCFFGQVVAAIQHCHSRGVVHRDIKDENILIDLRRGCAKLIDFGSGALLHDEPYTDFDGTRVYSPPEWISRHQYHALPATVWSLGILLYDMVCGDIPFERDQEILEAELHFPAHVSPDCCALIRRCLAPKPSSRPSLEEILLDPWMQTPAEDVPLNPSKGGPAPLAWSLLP
Sequence of Rho-associated protein kinase 2 (Homo sapiens) (O75116 whole entry, looked up, the tested form may be a part): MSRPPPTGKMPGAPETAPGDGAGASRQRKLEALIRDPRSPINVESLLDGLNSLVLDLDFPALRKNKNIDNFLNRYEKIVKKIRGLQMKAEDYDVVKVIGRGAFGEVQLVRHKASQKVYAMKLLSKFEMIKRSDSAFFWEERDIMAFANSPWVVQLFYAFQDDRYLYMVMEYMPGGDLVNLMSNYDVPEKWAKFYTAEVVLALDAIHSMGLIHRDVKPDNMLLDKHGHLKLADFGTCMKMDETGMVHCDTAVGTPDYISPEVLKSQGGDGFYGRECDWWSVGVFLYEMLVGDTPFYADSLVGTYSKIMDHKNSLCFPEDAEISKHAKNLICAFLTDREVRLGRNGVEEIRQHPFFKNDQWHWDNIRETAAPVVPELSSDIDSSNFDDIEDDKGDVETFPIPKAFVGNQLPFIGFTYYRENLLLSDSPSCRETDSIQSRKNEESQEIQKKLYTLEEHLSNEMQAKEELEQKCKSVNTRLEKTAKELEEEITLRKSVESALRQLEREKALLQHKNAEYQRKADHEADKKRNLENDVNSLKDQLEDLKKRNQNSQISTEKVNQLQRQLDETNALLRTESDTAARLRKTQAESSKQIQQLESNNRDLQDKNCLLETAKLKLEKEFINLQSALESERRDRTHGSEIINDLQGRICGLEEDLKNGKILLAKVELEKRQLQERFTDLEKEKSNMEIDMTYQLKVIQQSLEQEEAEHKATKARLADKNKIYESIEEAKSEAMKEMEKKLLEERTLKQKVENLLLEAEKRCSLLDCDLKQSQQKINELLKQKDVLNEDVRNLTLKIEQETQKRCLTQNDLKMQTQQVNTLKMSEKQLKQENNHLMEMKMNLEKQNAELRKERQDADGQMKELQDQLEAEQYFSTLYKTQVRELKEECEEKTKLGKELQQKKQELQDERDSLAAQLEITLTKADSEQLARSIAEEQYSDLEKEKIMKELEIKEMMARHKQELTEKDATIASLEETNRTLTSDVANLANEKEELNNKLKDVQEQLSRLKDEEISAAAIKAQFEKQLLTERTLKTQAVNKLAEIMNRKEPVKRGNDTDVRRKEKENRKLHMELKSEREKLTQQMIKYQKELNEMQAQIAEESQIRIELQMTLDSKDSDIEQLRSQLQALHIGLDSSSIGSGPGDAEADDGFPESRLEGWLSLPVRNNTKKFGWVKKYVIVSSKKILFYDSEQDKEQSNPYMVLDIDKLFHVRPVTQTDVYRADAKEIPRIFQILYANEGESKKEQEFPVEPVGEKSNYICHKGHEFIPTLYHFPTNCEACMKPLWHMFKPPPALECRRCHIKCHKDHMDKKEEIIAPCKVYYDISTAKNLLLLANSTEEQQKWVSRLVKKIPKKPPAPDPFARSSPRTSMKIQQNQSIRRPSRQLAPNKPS
Sequence of Ribosomal protein S6 kinase alpha-2 (Homo sapiens) (Q15349 whole entry, the tested form may be a part): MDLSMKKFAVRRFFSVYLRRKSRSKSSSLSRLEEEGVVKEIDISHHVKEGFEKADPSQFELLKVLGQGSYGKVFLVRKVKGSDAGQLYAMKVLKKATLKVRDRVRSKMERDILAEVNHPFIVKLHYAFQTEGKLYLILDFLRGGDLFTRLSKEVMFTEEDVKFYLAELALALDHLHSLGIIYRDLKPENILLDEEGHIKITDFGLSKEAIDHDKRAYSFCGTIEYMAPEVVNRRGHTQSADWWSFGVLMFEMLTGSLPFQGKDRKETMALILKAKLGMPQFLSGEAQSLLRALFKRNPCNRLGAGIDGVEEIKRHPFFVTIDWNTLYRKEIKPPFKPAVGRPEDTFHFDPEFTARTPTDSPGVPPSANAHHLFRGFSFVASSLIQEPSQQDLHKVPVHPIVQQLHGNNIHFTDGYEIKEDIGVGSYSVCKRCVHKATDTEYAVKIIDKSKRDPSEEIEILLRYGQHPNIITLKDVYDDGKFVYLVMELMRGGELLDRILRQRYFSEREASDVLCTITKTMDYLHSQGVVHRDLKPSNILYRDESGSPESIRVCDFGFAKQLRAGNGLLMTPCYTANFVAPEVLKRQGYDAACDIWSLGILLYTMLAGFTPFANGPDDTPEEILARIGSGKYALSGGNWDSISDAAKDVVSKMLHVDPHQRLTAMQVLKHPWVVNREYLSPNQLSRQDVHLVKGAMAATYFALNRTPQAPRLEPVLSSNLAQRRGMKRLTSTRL

SMILES: O=C1C2=C(C(=O)c3c(O)ccc(O)c31)[C@@H](O)[C@@H](O)[C@@H](O)C2
- Activity [1]: 95%
- Activity [2]: 100%
- Activity [3]: 100%
- Activity [4]: 95%
- Activity [5]: 91%
- Activity [6]: 77%
- Activity [7]: 93%
- Activity [8]: 87%
- % of MOE kinase hits [9]: 29%
- % of MOE kinase hits [10]: 43%
- Activity [11]: 91%
- % of MOE kinase hits [12]: 29%
- Activity [13]: 90%
- Activity [14]: 89%
- Activity [15]: 76%
- Activity [16]: 100%
- Activity [17]: 53%
- Activity [18]: 96%
- Activity [19]: 93%
- Activity [20]: 100%
- Activity [21]: 100%
- Activity [22]: 100%
- Activity [23]: 57%
- Activity [24]: 87%
- Activity [25]: 100%
